Key:
[1] = Plasma clearance in Sprague-Dawley rat; assay type: ADME, organism-based
How it was run: (§1)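 Male Sprague–Dawley rats dosed intravenously and orally, with pharmacokinetic parameters derived from both routes.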

[2] = Volume of distribution at steady state in Sprague-Dawley rat; assay type: ADME, organism-based; conditions: in vivo, read-out: Vdss; how it was run: as §1
[3] = Oral bioavailability in Sprague-Dawley rat; assay type: ADME, organism-based; conditions: in vivo; how it was run: as §1
[4] = Half life in Sprague-Dawley rat; assay type: ADME, organism-based; conditions: in vivo; how it was run: as §1
[5] = Distribution coefficient, log D of the compound; assay type: physicochemical; conditions: chromatographic hydrophobicity index (CHI) at pH 7.4
How it was run: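 Measured hydrophobicity expressed as a chromatographic hydrophobicity index (CHI) logD at pH 7.4.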

[6] = Dissociation constant, pKa of the compound; assay type: physicochemical

Row | Structure (SMILES) | logD [5] | further results
1 | CN(C)Cc1ccn(-c2ccc(N3CCC(NS(=O)(=O)c4cc5ccc(Cl)cc5s4)C3=O)c(F)c2)n1 (configuration not stated) | 2.4 | –
2 | CN(C)Cc1nccn1-c1ccc(N2CCC(NS(=O)(=O)c3ccc4[nH]cc(Cl)c4c3)C2=O)c(F)c1 (configuration not stated) | 1.76 | –
3 | C/C(=C\S(=O)(=O)NC1CCN(c2ccc(-n3cnc(CN(C)C)c3)cc2F)C1=O)c1ccc(Cl)s1 (configuration not stated) | 1.64 | –
4 | CN(C)Cc1nccn1-c1ccc(N2CCC(NS(=O)(=O)c3ccc4cc(Cl)ccc4c3)C2=O)c(F)c1 (configuration not stated) | 2.55 | –
5 | CN(C)Cc1nccn1-c1ccc(N2CCC(NS(=O)(=O)c3ccc4c(Cl)c[nH]c4c3)C2=O)c(F)c1 (configuration not stated) | 1.98 | –
6 | CN(C)Cc1cn(-c2ccc(N3CCC(NS(=O)(=O)c4cc5ccc(Cl)cc5s4)C3=O)c(F)c2)cn1 (configuration not stated) | 1.82 | –
7 | CN(C)Cc1nccn1-c1ccc(N2CCC(NS(=O)(=O)c3cc4cc(Cl)ccc4s3)C2=O)c(F)c1 (configuration not stated) | 2.59 | –
8 | C/C(=C\S(=O)(=O)NC1CCN(c2ccc(-n3cncc3CN(C)C)cc2F)C1=O)c1ccc(Cl)s1 (configuration not stated) | 2.31 | –
9 | CN(C)Cc1ccnn1-c1ccc(N2CCC(NS(=O)(=O)c3cc4ccc(Cl)cc4s3)C2=O)c(F)c1 (configuration not stated) | 3.35 | –
10 | C/C(=C\S(=O)(=O)NC1CCN(c2ccc(-n3ccc(CN(C)C)n3)cc2F)C1=O)c1ccc(Cl)s1 (configuration not stated) | 2.2 | –

Second part, led by results:

Row | logD [5] | Structure (SMILES) | further results
11 | 2.44 | C/C(=C\S(=O)(=O)NC1CCN(c2ccc(-n3ccnc3CN(C)C)cc2F)C1=O)c1ccc(Cl)s1 (configuration not stated) | clearance [1]: 18 mL/min/kg; Vd [2]: 0.7 L/kg; bioavailability [3]: 16%; half-life [4]: 48 min
12 | 2.28 | O=C1C(NS(=O)(=O)/C=C/c2ccc(Cl)s2)CCN1c1ccc(-n2ccnc2CN2CCOCC2)cc1F (configuration not stated) | pKa [6]: 5.75
13 | 2.21 | O=C1C(NS(=O)(=O)/C=C/c2ccc(Cl)s2)CCN1c1ccc(-n2ccnc2CN2CCCC2)cc1F (configuration not stated) | pKa [6]: 7.95
14 | 2.75 | CN(C)Cc1nccn1-c1ccc(N2CCC(NS(=O)(=O)c3ncc(-c4ccc(Cl)s4)s3)C2=O)c(F)c1 (configuration not stated) | –
15 | 2.58 | O=C1C(NS(=O)(=O)/C=C/c2ccc(Cl)s2)CCN1c1ccc(-n2ccnc2CN2CCC(F)C2)cc1F (configuration not stated) | –
16 | 1.7 | CNCc1nccn1-c1ccc(N2CCC(NS(=O)(=O)/C=C/c3ccc(Cl)s3)C2=O)c(F)c1 (configuration not stated) | –
17 | 3.29 | CN(C)Cc1nocc1-c1ccc(N2CCC(NS(=O)(=O)/C=C/c3ccc(Cl)s3)C2=O)c(F)c1 (configuration not stated) | –
18 | 2.54 | CN(C)Cc1nccn1-c1ccc(N2CCC(NS(=O)(=O)/C=C/c3ccc(Cl)s3)C2=O)c(F)c1 (configuration not stated) | pKa [6]: 7.26; clearance [1]: 13 mL/min/kg; Vd [2]: 0.6 L/kg; bioavailability [3]: 52%; half-life [4]: 60 min
19 | 2.48 | CCN(C)Cc1nccn1-c1ccc(N2CCC(NS(=O)(=O)/C=C/c3ccc(Cl)s3)C2=O)c(F)c1 (configuration not stated) | –
20 | 2.58 | CN(C)Cc1nccn1-c1ccc(N2CCC(NS(=O)(=O)c3cc4ccc(Cl)cc4s3)C2=O)c(F)c1 (configuration not stated) | –
21 | 2.32 | CN(C)Cc1nccn1-c1ccc(N2CCC(NS(=O)(=O)CCc3ccc(Cl)s3)C2=O)c(F)c1 (configuration not stated) | clearance [1]: 39 mL/min/kg; Vd [2]: 1.1 L/kg; bioavailability [3]: 10%; half-life [4]: 48 min
22 | 2.7 | CC(C)N(C)Cc1nccn1-c1ccc(N2CCC(NS(=O)(=O)/C=C/c3ccc(Cl)s3)C2=O)c(F)c1 (configuration not stated) | –

Source: ChEMBL document CHEMBL1143208, “Structure and property based design of factor Xa inhibitors: biaryl pyrrolidin-2-ones incorporating basic heterocyclic motifs” (Bioorg Med Chem Lett, 2008)
